Source: publication PMC4677462 (Organic & biomolecular chemistry, 2012)
Values belong to the compound of their own block, whether it stands above or below them.

Legend:
HIF-1α [1] = assay: HIF-1α stabilisation immunoblot in Hep3B cells; type: cell-based, human; details: for Cell-based activity HIF-1α Induction: methyl or ethyl esters (numbers in parentheses) tested, 0.1 mM and 1 mM; for Cell-based activity HIF-1α Induction / HIF-1α stabilization / HIF-1α stabilization in presence of Fe(II): Hep3B cells, 6 h; for HIF-1α stabilization: absence of added Fe(II); for HIF-1α stabilization in presence of Fe(II): equimolar amount of Fe(II)
In short: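 Confluent human Hep3B hepatoma cells given methyl or ethyl ester forms of test compounds (100 mM DMSO stock) for 6 h under normoxia. Fe(II) experiments added equimolar Fe(II) either at the start or for the final 2 h, with DFO and DMOG as comparators. Whole-cell lysate immunoblots probed with mouse anti-HIF-1α (clone 54).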

[2] = target: catalytic domain of PHD2 (residues 181-426) (Homo sapiens, UniProt Q9GZT9); assay: Non-denaturing ESI-MS binding to PHD2 in presence of Fe; details: standard conditions; for ESI-MS competition with NOG for binding to PHD2: equimolar NOG; for PHD2-iron-compound complex formation / binding of a second iron in ESI-MS: 2 equiv. Fe(II), 1 equiv. compound
PHD2 = PHD2 (Homo sapiens, UniProt Q9GZT9); assay: AlphaScreen PHD2 inhibition assay; type: biochemical; details: 10μM and 300μM of compounds
HIF-1α [3] = assay: HIF-1α stabilisation immunoblot in RCC4/VHL cells; type: cell-based, human; details: 200 μM and 1mM
[4] = system: HIF prolyl and asparaginyl hydroxylases; assay: HIF-1α prolyl; type: cell-based, human; details: RCC4 cells, 1 mM and 2 mM
In short: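 VHL-defective RCC4 renal carcinoma cells carrying empty vector (RCC4/VA), which cannot degrade HIF-1α by the proteasome, grown to confluence and treated 5 h with test compound from 100 mM DMSO stock. Whole-cell lysate immunoblots probed with Hyp564- and HyAsn803-specific antibodies. Signals normalised to HIF-1α band intensity, with β-tubulin/β-actin as loading controls. DMSO negative and DMOG positive controls.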

catalytic domain of PHD2 (residues 181-426), sequence (Q9GZT9 181-426): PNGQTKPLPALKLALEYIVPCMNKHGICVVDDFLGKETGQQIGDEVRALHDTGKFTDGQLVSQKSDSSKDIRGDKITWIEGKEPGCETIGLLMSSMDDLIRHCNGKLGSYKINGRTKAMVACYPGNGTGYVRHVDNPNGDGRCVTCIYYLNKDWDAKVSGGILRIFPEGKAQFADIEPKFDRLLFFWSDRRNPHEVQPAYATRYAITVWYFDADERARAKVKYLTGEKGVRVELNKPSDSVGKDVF
PHD2, sequence (Q9GZT9 181-426): as above

Compound: O=C(O)CCC(=O)NNC(=O)c1cc2ccccc2cn1 [Compound 11]
- HIF-1α levels, free carboxylate compounds (HIF-1α [1]; human hepatoma Hep3B cells, free acid form): did not up-regulate HIF-1α levels
- ESI-MS competition with NOG for binding to PHD2 [2]: compete effectively with NOG for binding to PHD2

Compound: O=C(O)CNC(=O)c1nc(Cl)c2ccccc2c1O [BIQ, 2-(1-chloro-4-hydroxyisoquinoline-3-carboxamido)acetic acid]
- Cell-based activity HIF-1α Induction (HIF-1α [1]): Active

Compound: CC(=O)N(O)CCCCCNC(=O)CCC(=O)N(O)CCCCCNC(=O)CCC(=O)N(O)CCCCCN [DFO, deferoxamine]
- HIF-1α stabilization (HIF-1α [1]): induced HIF-1α stabilization
- HIF-1α stabilization in presence of Fe(II) (HIF-1α [1]): HIF-1α stabilization was not observed

- PHD2 inhibition in initial two-concentration screening (PHD2): weak PHD2 inhibitors
Compound: O=C(O)/C=C\C(=O)NNC(=O)c1ccccn1 [Compound 4]

- PHD2-iron-compound complex formation / binding of a second iron in ESI-MS [2]: only bound to one iron
Compound: O=C(O)/C=C/C(=O)NNC(=O)c1ccccn1 [Compound 5]
- HIF-1α upregulation (HIF-1α [3]): upregulated HIF-1α, but to a lesser extent than its ester

Compound: O=C(O)/C=C/C(=O)NNC(=O)c1cc2ccccc2cn1 [Compound 14]
- HIF-1α upregulation (HIF-1α [3]): almost no HIF-1α induction

- PHD2 inhibition in initial two-concentration screening (PHD2): weak PHD2 inhibitors
- PHD2-iron-compound complex formation / binding of a second iron in ESI-MS [2]: formed a two-iron complex with PHD2
Compound: O=C(O)CCCC(=O)NNC(=O)c1ccccn1 [Compound 2]

Compound: O=C(O)/C=C/C(=O)NNC(=O)c1cccnc1 [Compound 9]
- ESI-MS competition with NOG for binding to PHD2 [2]: compete effectively with NOG for binding to PHD2

Compound: COC(=O)CNC(=O)C(=O)OC [DMOG, Dimethyloxalyl glycine]
- HIF-1α stabilization (HIF-1α [1]): induced HIF-1α stabilization
- HIF-1α stabilization in presence of Fe(II) (HIF-1α [1]): reduction in HIF-1α stabilization
- Cell-based activity HIF-1α Induction (HIF-1α [1]): Active
- Inhibition of HIF prolyl-hydroxylation [4]: only partially inhibited
